Experimental findings from ChEMBL document CHEMBL1133763, “Synthesis and immunosuppressive activity of novel prodigiosin derivatives” (J Med Chem, 2000) are described below.

Data set [1] relates to Mus musculus. As to the kind of experiment: Dose able to reduce by 50% the thickness increase compared to controls by DTH Assay on mice after daily dose by ip route for 6 days. In kind it is functional. The settings on record: 144 h. The essentials:
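Female C57Bl/6 mice, 8-9 weeks, primed iv with 1 × 105 SRBC in saline; footpad challenge 5 days later with 1 × 108 SRBC. Compound in Cremophor ELP/ethanol (6.5:3.5) given ip daily for 6 days from priming day at several doses. Footpad swelling by dial micrometer 24 h post-challenge; ED50 = dose halving swelling increase; 10 animals/group, ≥3 experiments.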

Data set [2] deals with Mus musculus. As to the kind of experiment: The Toxicity of compound was measured by DTH Assay on mice after giving compound daily by ip route for 6 days at different doses. In kind it is organism-based. To be noted: in vivo, 144 h. The method, boiled down: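 Female C57Bl/6 mice, 8-9 weeks old, were primed iv with 1 × 10^5 SRBC and challenged in the footpad with 1 × 10^8 SRBC five days later. Compound in Cremophor ELP/ethanol (6.5:3.5 v:v) was given ip daily for 6 days from priming. Value is the minimal daily dose causing weight loss, hair ruffling or occasionally death, as mean ± SD of ≥3 experiments, 10 mice/group.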

Data set [3] is filed under the species Mus musculus. As to the kind of experiment: The concentration inhibiting 50% cell proliferation of murine Splenocytes induced by the mitogen Concanavalin A of mice. In kind it is functional. The method, boiled down:
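Spleens from C57Bl/6 mice; splenocytes at 4 × 10^5 cells/well in triplicate with Con A 1.7 µg/mL and varying compound concentrations in complete RPMI 1640. 72 h at 37 °C, 5% CO2; [3H]thymidine 0.2 µCi/well during final 18 h; uptake counted by scintillation. IC50 from % inhibition of cpm versus control; mean ± SD of ≥3 experiments.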

The subject of data set [4] is B16. The experiment in a line: Cytotoxicity, ability to inhibit viability of murine resting lymphocytes, murine B16 melanoma cells and human K562 erythroleukemia cells by 50% by […]. The class given is functional, cell-based. To be noted: Mus musculus. The essentials: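 Murine resting lymphocytes (4 × 10^5 cells/well), murine B16 melanoma and human K562 cells (1 × 10^5 cells/well each) seeded in triplicate with a range of compound concentrations in complete RPMI 1640 (10% inactivated FCS); DMSO stocks at 2 mg/mL diluted at use. MTT added for last 4 h of 48 h culture; formazan dissolved in HCl–2-propanol, OD 570/690 nm; IC50 from % inhibition versus control.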

Data set [5] has as its system B16. The experiment in a line: Selectivity index was evaluated. In kind it is functional, Mus musculus. The essentials: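 Ratio of mean IC50 for MTT viability in K562, B16 and resting lymphocytes (averaged over the three) to IC50 for Con A-stimulated splenocyte proliferation.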

Molecules are shown by their SMILES. ≈ marks a conversion by molar mass, not a printed value.

In the data set on Mus musculus [1], `CCCCCCCCCCCC1=N/C(=C\c2[nH]c(-c3ccc[nH]3)cc2OC)C=C1` [UNDECYLPRODIGININE] yielded an ED50 of 0.6 mg/kg. Moreover, the Toxicity in the data set with Mus musculus [2] was 1 mg/kg. The IC50 in the data set filed under Mus musculus [3] came to 0.002 µg/mL (≈ 0.00508 µM); in the data set with B16 [4], 0.106 µg/mL (≈ 0.269 µM).
Consider `COc1cc(-c2ccc[nH]2)[nH]c1/C=C1/C=CC(CCCCCCCCCCC(=O)O)=N1`, for which the IC50 in the data set listed under Mus musculus [3] and with B16 [4] was above 1 µg/mL throughout.
With `CCCCCCCCCCCC1=N/C(=C\c2[nH]c(-c3ccc[nH]3)cc2OC(C)C)C=C1`, the IC50 in the data set filed under Mus musculus [3] turned out to be 0.0026 µg/mL (≈ 0.00617 µM); in the data set with B16 [4] it was 0.282 µg/mL (≈ 0.669 µM). Further, in the data set on B16 [5], the Selectivity index is recorded as 108.
`CCCCCC1=N/C(=C\c2[nH]c(-c3ccc[nH]3)cc2OC)C=C1`: the results for the IC50 in the data set listed under Mus musculus [3] and in the data set on B16 [4] were 0.02 µg/mL (≈ 0.0646 µM) and 0.079 µg/mL (≈ 0.255 µM), respectively. This compound also gave a Selectivity index with B16 [5] of 4.
For the compound `CCCCCC1=N/C(=C\c2[nH]c(-c3ccc[nH]3)cc2OCc2ccccc2)C=C1`, the values for the IC50 in the data set filed under Mus musculus [3] and in the data set with B16 [4] were 0.0049 µg/mL (≈ 0.0127 µM) and 0.083 µg/mL (≈ 0.215 µM), respectively. In addition, in the data set with B16 [5], the Selectivity index worked out at 17.
The matching figures for `CCCCCCCCCCCCCC1=N/C(=C\c2[nH]c(-c3ccc[nH]3)cc2OCc2ccccc2)C=C1`: 0.262 µg/mL (≈ 0.526 µM), 2.78 µg/mL (≈ 5.59 µM) and 11.
On to `CCCCCCCC1=N/C(=C\c2[nH]c(-c3ccc[nH]3)cc2OC)C=C1`, for which the IC50 in the data set listed under Mus musculus [3] worked out at 0.0056 µg/mL (≈ 0.0166 µM). The compound also returned a Selectivity index with B16 [5] of 29.
For the compound `CCCCCCCCCCC1=N/C(=C\c2[nH]c(-c3ccc[nH]3)cc2OCc2ccccc2)C=C1`, the IC50 in the data set filed under Mus musculus [3] is 0.013 µg/mL (≈ 0.0285 µM); with B16 [4] it was 0.97 µg/mL (≈ 2.13 µM). Moreover, the Selectivity index with B16 [5] was determined as 75.
Consider `CCCCCCCCCCCC1=N/C(=C\c2[nH]c(-c3cc4cc(Cl)ccc4[nH]3)cc2OC)C=C1`, for which the IC50 in the data set filed under Mus musculus [3] and with B16 [4] was above 1 µg/mL each time.
Turning to `COc1cc(-c2ccc[nH]2)[nH]c1/C=C1/C=CC(CCCCCCO)=N1`, the IC50 turned out to be 0.0564 µg/mL (≈ 0.166 µM) in the data set filed under Mus musculus [3] and 0.787 µg/mL (≈ 2.32 µM) in the data set on B16 [4]. Further, in the data set with B16 [5], the Selectivity index was determined as 14.
As to `CC1=N/C(=C\c2[nH]c(-c3ccc[nH]3)cc2OCc2ccccc2)C=C1`, the IC50 came to 0.0079 µg/mL (≈ 0.024 µM) in the data set filed under Mus musculus [3] and 0.083 µg/mL (≈ 0.252 µM) with B16 [4]. Besides, in the data set on B16 [5], the Selectivity index was 10.
In turn, `CCCCCCCCCCCC1=N/C(=C\c2[nH]c(-c3ccc[nH]3)cc2OCCC)C=C1` had an ED50 in the data set with Mus musculus [1] of 1 mg/kg. This compound came in with a Toxicity in the data set with Mus musculus [2] of 2 mg/kg. The IC50 was determined as 0.0056 µg/mL (≈ 0.0133 µM) in the data set filed under Mus musculus [3] and 0.322 µg/mL (≈ 0.764 µM) in the data set on B16 [4]. In the data set with B16 [5], this compound had a Selectivity index of 58.
In the case of `CCCCCCCCCCCCCCCC1=N/C(=C\c2[nH]c(-c3ccc[nH]3)cc2OC)C=C1`, the half-maximal inhibitory concentration (IC50) in the data set listed under Mus musculus [3] was 0.0163 µg/mL (≈ 0.0362 µM); in the data set on B16 [4] it was 1.24 µg/mL (≈ 2.75 µM). The compound further displayed a Selectivity index in the data set on B16 [5] of 76.
For `COc1cc(-c2ccc[nH]2)[nH]c1/C=C1/C=CC(CCc2ccccc2)=N1`, the IC50 in the data set filed under Mus musculus [3] came out at 0.0075 µg/mL (≈ 0.0218 µM); with B16 [4], 0.299 µg/mL (≈ 0.871 µM). Besides, in the data set on B16 [5], the Selectivity index is on record as 40.
On to `CCCCCCCCCCCC1=N/C(=C\c2[nH]c(-c3cc4cc(OC)ccc4[nH]3)cc2OC)C=C1`, for which the IC50 was 0.128 µg/mL (≈ 0.27 µM) in the data set filed under Mus musculus [3] and above 1 µg/mL in the data set on B16 [4].
As to `COc1cc(-c2ccc[nH]2)[nH]c1/C=C1/C=CC(CCCCCCF)=N1`, the IC50 in the data set filed under Mus musculus [3] came to 0.0074 µg/mL (≈ 0.0217 µM); in the data set with B16 [4], 0.172 µg/mL (≈ 0.504 µM). The Selectivity index with B16 [5] is 23.
The like results for `C1=C/C(=C/c2[nH]c(-c3ccc[nH]3)cc2OCc2ccccc2)N=C1Cc1ccccc1` were, in that order, 0.0065 µg/mL (≈ 0.016 µM), 0.279 µg/mL (≈ 0.688 µM) and 43.
In the data set with Mus musculus [1], `CCCCCCCCCCCC1=N/C(=C\c2[nH]c(-c3ccc[nH]3)cc2OCC)C=C1` displayed an ED50 of 1.2 mg/kg. Further, in the data set with Mus musculus [2], the Toxicity was found to be 2 mg/kg. Moreover, the half-maximal inhibitory concentration (IC50) in the data set listed under Mus musculus [3] came out at 0.0018 µg/mL (≈ 0.00442 µM); in the data set on B16 [4] it was 0.193 µg/mL (≈ 0.474 µM). In the data set with B16 [5], this compound registered a Selectivity index of 107.
Take `CCCCCCCCCCCC1=N/C(=C\c2[nH]c(C(=O)NCC)cc2OC)C=C1`: the IC50 in the data set listed under Mus musculus [3] and in the data set on B16 [4] was above 1 µg/mL in each case.
Regarding `COc1cc(-c2ccc[nH]2)[nH]c1/C=C1/C=CC(CCCCCC(=O)O)=N1`, the IC50 in the data set filed under Mus musculus [3] and in the data set with B16 [4] was above 1 µg/mL throughout.
